Screening data deposited in PubChem by several laboratories.
Shown is part of a subset that was picked to be rich in hits.
CHOP UPR activ: activators of apoptotic CHOP UPR arm, primary screen, cell-based, CHO-CHOP luciferase reporter, luminescence, uHTS; hit rate 0.34% among 330,000; UPR activation; percent of tunicamycin response over DMSO baseline; activation, % at 10 µM; AID 449763, 2010;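 active = at 10 µM dose, activation of 40% or more, normalized to positive control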;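 note: 100% = tunicamycin at 10 µg/mL and 0% = DMSO alone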
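assay system = CHO CHOP reporter cells | amount = 500 CHO-CHOP cells per well | buffer or medium = F12 with 10% FBS | incubation = 16-18 h cell attachment, then 6 h compound exposure, 37 °C | detection = luminescence read with Steady-Glo | read-out = percent activation relative to tunicamycin control | controls = tunicamycin high control, DMSO low control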
TLR9-MyD88 inh: inhibitors of TLR9-MyD88 association in cells, primary screen, cell-based, CHO, BLA complementation, fluorescence; CCF4 FRET ratio; hit rate 0.21% among 340,000; inhibition, % at 4.98 µM;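 active = inhibition above the mean over all tested compounds plus 3 SD, cut at about 21% in these data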;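 note: 0% = DMSO only wells and 100% = clavulanate BLA inhibitor control wells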
NOD2 RIPK2 PPI: NOD2-RIPK2 binding disruptors in cells, primary screen, fluorescence, CHO cells, BLA complementation. Receptor-interacting serine/threonine-protein kinase 2 (Homo sapiens), O43353. CCF4 ratio. inhibition, % at 4.98 µM. hit rate 0.38% among 360,000. AID 624267, 2012; in the data active = inhibition above about 21%;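 note: 0% = vehicle only and 100% = reference blocker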
TLR4 MyD88 comp: inhibitors of TLR4-MyD88 association in cells, primary screen, cell-based, HeLa CL3-4, BLA complementation, FRET ratio | AID 861, 2007 | inhibition, % at 8.4 µM | HeLa CL3-4 TLR4/MyD88 BLA complementation | hit rate 0.18% among 200,000; in the data active = inhibition above about 25%;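 note: 0% = vehicle and 100% = reference inhibitor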
CHOP inh: inhibitors of CHOP promoter induction, primary screen, cell-based, unfolded protein response, luciferase reporter; CHO-K1 CHOP-promoter luciferase, tunicamycin-induced, 15-18 h; inhibition, % at 10 µM; hit rate 3.8% among 220,000;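 active = compounds that reduced the stress-induced luciferase reporter signal by more than about 70% of percent inhibition, limit read from the data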;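 note: 0% = tunicamycin plus vehicle and 100% = wells without tunicamycin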
UPR XBP1 act: activators of adaptive XBP1 UPR arm, primary screen, cell-based, CHO-XBP1 luciferase reporter, luminescence, uHTS | IRE1-XBP1 UPR activation; percent of tunicamycin response, DMSO as zero | activation, % at 20 µM | hit rate 0.33% among 330,000;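 active = versus positive control, 20 µM dose yields 30% or more activation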;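 note: 100% = tunicamycin at 10 µg/mL and 0% = DMSO only wells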
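Material: CHO cell line with stable XBP1 luciferase reporter; schedule: 16-18 h cell attachment at 37 °C, then 6 h compound exposure; signal: glow luminescence from Steady-Glo reagent; medium: serum-containing F12 medium, 10% FBS; benchmarks: tunicamycin 10 µg/mL and vehicle-only wells; read-out: percent activation relative to tunicamycin reference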
An asterisk follows results filed as active; / = no result shown.

SMILES | CHOP UPR activ | TLR9-MyD88 inh | NOD2 RIPK2 PPI | TLR4 MyD88 comp | CHOP inh | UPR XBP1 act
Clc1ccc2oc(SCc3cccnc3)nc2c1 | 4.3 | -5.8 | 2.2 | / | / | 3.0
O=c1nc2n(c3ccc(Br)cc13)CCS2 | -0.1 | 2.9 | -10.2 | 2.8 | 16.1 | 0.1
O=C1CC(O)(C(F)F)Oc2ccc3ccccc3c21 (centres undefined) | -2.5 | 0.8 | 8.1 | 3.3 | 37.2 | -1.7
CCN1C(=Nc2ccc(Cl)cc2)SC/C1=C\C(=O)OC | 3.1 | -0.1 | -9.3 | -0.5 | 81.5* | 3.4
Cc1cccc2sc(NC(=O)CN(C)S(=O)(=O)c3ccc(Br)s3)nc12 | -0.5 | -4.0 | 4.4 | 2.9 | 84.9* | -5.2
COc1ccccc1OCC(=O)N1CCN(C(=O)c2ccco2)CC1 | 1.8 | -7.2 | -5.5 | / | / | -2.1
CCC(C)C(NC(=O)/C(=C\c1ccccc1)NC(=O)c1ccc(OC)cc1)C(=O)O (centres undefined) | -1.1 | -0.9 | -3.1 | -3.6 | 14.2 | -2.4
CN(C)C(=O)/C(C#N)=C\c1cc(Br)c(Sc2ccc(Cl)cc2)o1 | / | -4.7 | -3.5 | 1.6 | 79.7* | /
O=C(Nc1cccc([N+](=O)[O-])c1)c1cc2ccccc2cc1O | 26.1 | -6.4 | 8.9 | / | 85.9* | 5.0
CC(C)C(=O)NC(Nc1cc(C(F)(F)F)ccc1Cl)C(Cl)(Cl)Cl (centres undefined) | 0.6 | -9.7 | 7.2 | -5.6 | 72.1* | 1.2
COc1ccc(-c2noc(CN(C(=O)c3c(-c4ccccc4Cl)noc3C)C(C)C)n2)cc1 | -3.7 | -8.5 | 8.4 | -13.8 | 72.1* | -3.6
O=C(Nc1nc(-c2ccccc2)cs1)NC1CCCCC1 | 4.5 | 7.6 | -4.0 | -4.2 | 93.2* | 3.1
NNC(=O)Cn1c(-c2nonc2N)nc2ccccc21 | 0.1 | 6.8 | -0.2 | -13.7 | 2.3 | 3.6
COc1ccccc1CNC(=O)CN(c1ccc(C)cc1)S(=O)(=O)c1c(C)noc1C | -0.4 | -1.2 | -1.2 | / | / | -2.7
CCc1ccc2[nH]c3nc(SCC(=O)NCC4CCCO4)nnc3c2c1 (centres undefined) | -1.3 | 1.4 | -0.8 | / | / | -1.7
Cc1cccc(CSCCNC(=O)COc2ccc(Cl)cc2)c1 | -2.0 | -1.7 | 5.5 | -3.1 | 87.2* | -4.0
COc1cc(C(=O)O/N=C2/C=C(C)C(=O)C=C2C)cc(OC)c1OC | 95.9* | 0.0 | 0.2 | -8.2 | -55.4 | -5.0
COc1ccc(S(=O)(=O)N(C)CC(=O)Nc2cccc(C(C)=O)c2)cc1Cl | 3.8 | -9.2 | 3.9 | 1.4 | 34.5 | 0.0
FC(F)(F)c1ccc(C2Nc3cccc4cccc(c34)N2)cc1 | 0.4 | 4.2 | 3.8 | 2.4 | 87.0* | 1.8
CCC(Oc1ccccc1)C(=O)N1CCN(S(=O)(=O)c2ccccc2)CC1 (centres undefined) | -0.6 | 1.3 | -15.4 | / | / | 1.6
CCOC(=O)c1ccc(NC(=O)c2nc[nH]c2C(=O)N[C@H](C)c2ccccc2)cc1 | 0.5 | -1.2 | -11.0 | / | 70.2* | 3.1
NC(c1csc(Nc2nncc3ccccc23)n1)C1CCCCC1 (centres undefined) | / | / | 11.8 | / | / | /
Cc1ccc(C)c(N2C(=O)CC(Cc3ccccc3)C2=O)c1 (centres undefined) | -0.3 | -2.0 | -24.7 | / | / | -0.4
CC(=O)c1cccc(NC(=S)NCCCCc2ccccc2)c1 | 1.1 | 0.1 | -1.4 | 3.1 | 5.2 | -1.7
CCc1nc(N2CCCCC2)c2oc3ccccc3c2n1 | 0.4 | -9.3 | -1.8 | 10.0 | 89.1* | -1.2
